The values below come from ChEMBL document CHEMBL4130546, “Structures of the Largest Amphidinol Homologues from the Dinoflagellate Amphidinium carterae and Structure-Activity Relationships” (J Nat Prod, 2017).

One series concerns Aspergillus niger. Kind of series: Antifungal activity against Aspergillus niger NBRC 31032 after 2 days by paper disk method. The series is classed as functional. The essentials:
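A. niger grown 2 days at 25 °C in glucose/peptone broth, spread on agar of the same medium (1.5% agar). Samples in MeOH spotted on 8 mm paper disks, up to 60 μg/disk; after 2 days at 25 °C the inhibition zone was measured and minimum effective concentration recorded.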

In the next series the test system is Erythrocyte. The series is described as follows: Hemolytic activity in human erythrocytes after 18 hrs by colorimetric method. The format is ADME, cell-based. The essentials:
(§1)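 Human RBCs washed in PBS (pH 7.4) by centrifugation and diluted to a 1% suspension (~1.7 × 10^7 cells/mL). 190 μL suspension mixed with 10 μL sample (up to 80 μM) or PBS; water-lysed RBCs served as 100%. Incubated at 37 °C for 18 h, centrifuged, supernatant absorbance read at 450 nm. % hemolysis and EC50 taken from dose-response curves.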

The subject of series [1] is Lipid bilayer. Kind of series: Membrane disrupting activity in large unilamellar vesicles assessed as calcein AM dye leakage at 10 uM by fluorescence assay relative to control. The format is physicochemical. The essentials: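 Calcein-loaded POPC or POPC/cholesterol (9:1 mol ratio) LUVs, with excess dye removed by Sepharose 4B gel filtration in Tris-HCl pH 7.5 containing 1 mM EDTA and 150 mM NaCl. Lipid at 27 μM in PBS. Fluorescence (ex 490/em 517 nm) read before and after adding compound. Triton X-100 was then added to define 100% leakage.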

Series [2] is described as follows: Hemolytic activity in human erythrocytes at 20 uM after 18 hrs by colorimetric method. The series is classed as ADME, cell-based, Erythrocyte. As to conditions: read-out: Activity. The essentials:
as §1

The test system of series [3] is Lipid bilayer. The series is described as follows: Membrane disrupting activity in POPC large unilamellar vesicles assessed as calcein AM dye leakage at 80 uM by fluorescence assay relative to control. The series is classed as physicochemical. In short, it runs like this: (§2)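 Calcein-loaded LUVs of POPC or POPC/Chol (9:1 mol) freed of external dye on Sepharose 4B in Tris-HCl pH 7.5, EDTA, NaCl. Vesicles diluted in PBS to 27 μM lipid and fluorescence read (ex 490/em 517 nm). Sample added and fluorescence re-read, then Triton X-100 added to give 100% leakage.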

The subject of series [4] is Lipid bilayer. The series is described as follows: Membrane disrupting activity in POPC/cholesterol large unilamellar vesicles assessed as calcein AM dye leakage at 80 uM by fluorescence assay relative to control. The format is physicochemical. The essentials: as §2
Series [5] concerns Lipid bilayer. Kind of series: Membrane disrupting activity in POPC/cholesterol large unilamellar vesicles assessed as calcein AM dye leakage at 20 uM by fluorescence assay relative to control. The format is physicochemical. In short, it runs like this:
as §2

The test system of series [6] is Lipid bilayer. The series is described as follows: Membrane disrupting activity in POPC large unilamellar vesicles assessed as calcein AM dye leakage at 20 uM by fluorescence assay relative to control. The format is physicochemical. In short, it runs like this: as §2

In general, EC50 refers to the concentration needed to bring the measured effect to its halfway point.

Compound `C=CCC/C=C/C=C/C=C/CC/C=C/C(O)C(O)C1OC(C(O)C(O)C(=C)CCC(O)C2CC(O)C(O)C(C(O)C(O)/C=C(\C)CCC(O)CC(O)C(O)C(C)CC(O)C(O)CC(C)CC/C=C/CC(O)CO)O2)CC(O)C1O` (stereo not given) yielded an MEC in the series on Aspergillus niger of 8 µg. For the same compound, the 50% effective concentration (EC50) with Erythrocyte was found to be 1200 nM.

Turning to `C=C/C=C/CC/C=C/C=C/C=C/CC/C=C/[C@H](O)[C@H](O)[C@@H]1O[C@@H]([C@H](O)[C@H](O)C(=C)CC[C@@H](O)[C@H]2C[C@@H](O)[C@@H](O)[C@H]([C@@H](O)[C@H](O)/C=C(\C)CC[C@H](O)C[C@H](O)[C@H](O)[C@@H](C)C[C@H](O)[C@@H](O)CCCCC[C@@H](O)CCC[C@@H](O)/C=C/C[C@@H](O)/C=C/C[C@@H](O)CO)O2)C[C@@H](O)[C@H]1O`, in the series with Lipid bilayer [1], the Activity is listed as 100%.

`C=CCC/C=C/C=C/C=C/CC/C=C/C(O)C(O)[C@@H]1O[C@@H](C(O)C(O)C(=C)CCC(O)[C@H]2C[C@@H](O)[C@@H](O)[C@H](C(O)C(O)/C=C(\C)CCC(O)CC(O)C(O)C(C)CC(O)CC(C)/C=C(\C)CC(O)CC(C)CCC(O)CC(O)C(O)C(C)C(O)CCCC(O)CCCC(O)CCCC(O)/C=C/CC(O)/C=C/CO)O2)C[C@@H](O)[C@H]1O` (stereo not given in full): the MEC with Aspergillus niger was greater than 15 µg. The compound also yielded an EC50 in the series on Erythrocyte of 1000 to 3000 nM. Moreover, the hemolysis at 18 h, 20 µM in series [2] is less than 100%. The Activity in the series on Lipid bilayer [3] was 20%; with Lipid bilayer [4] it was 20%; in the series with Lipid bilayer [5], less than 50%; in the series with Lipid bilayer [6], less than 50%.

As for `C=CCC/C=C/C=C/C=C/CC/C=C/C(O)C(O)[C@@H]1O[C@@H](C(O)C(O)C(=C)CCC(O)[C@H]2C[C@@H](O)[C@@H](O)[C@H](C(O)C(O)/C=C(\C)CCC(O)CC(O)C(O)C(C)CC(O)CC(C)/C=C(\C)CC(O)CC(C)CCC(O)CC(O)C(O)C(C)CC(O)CC(O)C(O)C(C)C(O)CCCC(O)CCCC(O)CCCC(O)/C=C/CC(O)/C=C/CO)O2)C[C@@H](O)[C@H]1O` (stereo not given in full), the MEC in the series with Aspergillus niger is greater than 15 µg. Moreover, the EC50 with Erythrocyte was greater than 10000 nM. Further, the Activity in the series with Lipid bilayer [3] is 20%; in the series on Lipid bilayer [4], 20%; with Lipid bilayer [5], less than 50%; with Lipid bilayer [6], less than 50%.

`C=CCC/C=C/C=C/C=C/CC/C=C/C(O)C(O)C1OC(C(O)C(O)C(=C)CCC(O)C2CC(O)C(O)C(C(O)C(O)/C=C(\C)CCC(O)CC(O)C(O)C(C)CC(O)C(O)CCCC(O)CCCC(O)CCCC(O)/C=C/CC(O)/C=C/CC(O)CO)O2)CC(O)C1O` (stereo not given) had an MEC in the series with Aspergillus niger of 6 µg. Also, the concentration giving a half-maximal response (EC50) with Erythrocyte worked out at 2900 nM.

Compound `C=CCC/C=C/C=C/C=C/CC/C=C/C(O)C(O)C1OC(C(O)C(O)C(=C)CCC(O)C2CC(O)C(O)C(C(O)C(O)/C=C(\C)CCC(O)CC(O)C(O)C(C)CC(O)CC(C)/C=C(\C)CC(O)CC(C)CC(O)C3CC(O)C(O)C(CC(O)CC(O)CO)O3)O2)CC(O)C1O` (stereo not given) displayed an MEC with Aspergillus niger of 6 µg. The same compound gave an EC50 in the series on Erythrocyte of 1700 nM.
